In ChEMBL document CHEMBL4334422, “Toxicities and beneficial protection of H2S donors based on nonsteroidal anti-inflammatory drugs” (Medchemcomm, 2019):
Active and inactive are the calls of the source. The calls are words filed in the database; no cut-off is given here.

Columns and labels:
[1] = Toxicity in Wistar kyoto rat assessed as light staining in cytoplasm of liver tissue at 10 mg/kg, ip administered for 14 days by H and E staining based assay; type: organism-based; details: in vivo, 336 h
Procedure, shortened: (§1)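 WKY rats were dosed intraperitoneally at 10 mg/kg daily for 14 days, using the 10% 1,3-propanediol vehicle, with a vehicle control group. Liver and kidney were collected and fixed immediately in 4% glutaraldehyde. Sections were stained with haematoxylin and eosin and scored for structural change under light microscopy.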

[2] = Toxicity in Wistar kyoto rat assessed as loose cytoplasm in kidney tissue at 10 mg/kg, ip administered for 14 days by H and E staining based assay; type: organism-based; details: in vivo, 336 h; procedure, shortened: as §1
[3] = Toxicity in Wistar kyoto rat assessed as reduction in intestinal mucosal congestion symptoms at 10 mg/kg, ip administered for 14 days by H and E staining based optical microscopic method; type: organism-based; details: in vivo, 336 h
Procedure, shortened: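 WKY rats, 3 per group, were dosed for 14 days, with the compound at 10 mg/kg per dose and the ibuprofen comparator at 6.1 mg/kg. Rats were anaesthetised with ether and killed by cervical dislocation. Stomach and intestine were sectioned at 5-10 µm, stained with haematoxylin and eosin, and examined by optical microscopy.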

[4] = Toxicity in Wistar kyoto rat assessed as abnormal nuclear morphology in liver tissue at 10 mg/kg, ip administered for 14 days by TEM assay; type: organism-based; details: in vivo, 336 h
Procedure, shortened: (§2)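 WKY rats were given 10 mg·kg⁻¹ intraperitoneally daily for 14 days, with vehicle-treated controls. Liver and kidney were collected and fixed in 4% glutaraldehyde. Tissue was examined after HE staining by light microscopy and by transmission electron microscopy at 6000, 10000 and 20000-fold.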

[5] = Toxicity in Wistar kyoto rat assessed as visible gaps in kidney tissue at 10 mg/kg, ip administered for 14 days by H and E staining based assay; type: organism-based; details: in vivo, 336 h; procedure, shortened: as §1
[6] = Toxicity in Wistar kyoto rat assessed as swollen proximal convoluted tubule cells at 10 mg/kg, ip administered for 14 days by H and E staining based assay; type: organism-based; details: in vivo, 336 h; procedure, shortened: as §1
Rattus norvegicus [7] = assay: Antihypertensive activity in ip dosed spontaneously hypertensive Wistar kyoto rat assessed as reduction in diastolic arterial pressure administered for 6 hrs and measured every 30 mins post treatment by tail-cuff method; type: functional, organism-based
Procedure, shortened: (§3)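 Male SHRs (8 weeks, 300 ± 25 g; 6 per group), given compound intraperitoneally once daily at 8 am in 0.5% (w/v) sodium carboxymethyl cellulose/DMSO 3/1 (v/v), 2 mL·kg⁻¹. Vehicle-treated SHR and WKY controls. SBP, DBP and heart rate were measured by tail-cuff on awake, restrained rats before dosing, then every 30 min for 6 h. Values are mean ± SD of four independent experiments.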

[8] = Cardiotoxicity in SHR rat assessed as myocardial fibers thickening at 10 mg/kg, ip administered for 14 days by H and E staining based microscopic assay; type: toxicity, organism-based; details: in vivo, 336 h
Procedure, shortened: (§4)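 SHRs were given 10 mg·kg⁻¹ intraperitoneally per day for 14 consecutive days, with an ibuprofen comparator and a normal control. Myocardial tissue was then removed. Sections were HE-stained for light microscopy and also examined by transmission electron microscopy at 6000, 10000 and 20000-fold.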

[9] = Toxicity in Wistar kyoto rat assessed as central venous in liver at 10 mg/kg, ip administered for 14 days by H and E staining based assay; type: organism-based; details: in vivo, 336 h; procedure, shortened: as §2
[10] = Cardiotoxicity in SHR rat assessed as thin myocardial fiber formation at 10 mg/kg, ip administered for 14 days by H and E staining based microscopic assay; type: toxicity, organism-based; details: in vivo, 336 h; procedure, shortened: as §4
[11] = Toxicity in Wistar kyoto rat assessed as increase in heterochromatin in liver tissue at 10 mg/kg, ip administered for 14 days by TEM assay; type: organism-based; details: in vivo, 336 h
Procedure, shortened: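 After 14 days of daily intraperitoneal dosing at 10 mg/kg in WKY rats, with vehicle controls, liver and kidney were fixed in 4% glutaraldehyde. Ultrastructure was examined by transmission electron microscopy at 6000-, 10000- and 20000-fold magnification.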

[12] = Toxicity in Wistar kyoto rat assessed as intact hepatic lobule structure at 10 mg/kg, ip administered for 14 days by H and E staining based assay; type: organism-based; details: in vivo, 336 h; procedure, shortened: as §1
[13] = Toxicity in Wistar kyoto rat assessed as visible gaps in hepatocytes at 10 mg/kg, ip administered for 14 days by H and E staining based assay; type: organism-based; details: in vivo, 336 h; procedure, shortened: as §1
[14] = Toxicity in Wistar kyoto rat assessed as hepatic sinus congestion at 10 mg/kg, ip administered for 14 days by H and E staining based assay; type: organism-based; details: in vivo, 336 h; procedure, shortened: as §2
Rattus norvegicus [15] = assay: Cardioprotective activity in SHR rat assessed as change in muscle fiber nature at 10 mg/kg, ip administered for 14 days by TEM analysis; type: functional, organism-based; procedure, shortened: as §4
Rattus norvegicus [16] = assay: Antihypertensive activity in spontaneously hypertensive Wistar kyoto rat assessed as reduction in diastolic arterial pressure at 10 mg/kg, ip administered for 6 hrs and measured every 30 mins post treatment by tail-cuff method; type: functional; procedure, shortened: as §3
Rattus norvegicus [17] = assay: Antihypertensive activity in spontaneously hypertensive Wistar kyoto rat assessed as reduction in diastolic arterial pressure at 40 mg/kg, ip administered for 6 hrs and measured every 30 mins post treatment by tail-cuff method; type: functional; procedure, shortened: as §3
Rattus norvegicus [18] = assay: Antihypertensive activity in spontaneously hypertensive Wistar kyoto rat assessed as reduction in systolic arterial pressure at 40 mg/kg, ip administered for 6 hrs and measured every 30 mins post treatment by tail-cuff method; type: functional; procedure, shortened: as §3
Rattus norvegicus [19] = assay: Cardioprotective activity in SHR rat assessed as neatly arrange myofibrils at 10 mg/kg, ip administered for 14 days by TEM analysis; type: functional, organism-based; procedure, shortened: as §4
Rattus norvegicus [20] = assay: Antihypertensive activity in spontaneously hypertensive Wistar kyoto rat assessed as reduction in diastolic arterial pressure at 20 mg/kg, ip administered for 6 hrs and measured every 30 mins post treatment by tail-cuff method; type: functional; procedure, shortened: as §3
Rattus norvegicus [21] = assay: Antihypertensive activity in spontaneously hypertensive Wistar kyoto rat assessed as reduction in systolic arterial pressure at 10 mg/kg, ip administered for 6 hrs and measured every 30 mins post treatment by tail-cuff method; type: functional; procedure, shortened: as §3
Rattus norvegicus [22] = assay: Cardioprotective activity in SHR rat assessed as change in muscle fiber mitochondria at 10 mg/kg, ip administered for 14 days by TEM analysis; type: functional, organism-based; procedure, shortened: as §4
H9c2 = assay: Cytoprotective activity against H2O2-induced toxicity in rat H9c2 cells assessed as increase in cell repair at 10 to 80 uM pretreated with compound followed by H2O2 addition and measured after 1 to 8 hrs by giemsa staining based microscopic method; type: functional
Procedure, shortened: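 H9c2 cells were injured with H₂O₂ (400 µM) for 1, 4 or 8 h to give light, medium and heavy damage, in the presence of compound at 10–80 µM. Acetaminophen or ibuprofen served as controls. Viability was measured as mean ± SD of three experiments. SOD and MDA contents were measured as mean ± SD of four experiments. Morphology was assessed by Giemsa staining under light microscopy.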

Rattus norvegicus [23] = assay: Cardioprotective activity in SHR rat assessed as change in myocardial disk dissociation at 10 mg/kg, ip administered for 14 days by TEM analysis; type: functional, organism-based; procedure, shortened: as §4
Rattus norvegicus [24] = assay: Antihypertensive activity in ip dosed spontaneously hypertensive Wistar kyoto rat assessed as reduction in systolic arterial pressure administered for 6 hrs and measured every 30 mins post treatment by tail-cuff method; type: functional, organism-based; procedure, shortened: as §3
Rattus norvegicus [25] = assay: Antihypertensive activity in spontaneously hypertensive Wistar kyoto rat assessed as reduction in systolic arterial pressure at 20 mg/kg, ip administered for 6 hrs and measured every 30 mins post treatment by tail-cuff method; type: functional; procedure, shortened: as §3
[26] = Toxicity in Wistar kyoto rat assessed as congestion in renal tissue at 10 mg/kg, ip administered for 14 days by H and E staining based assay; type: organism-based; details: in vivo, 336 h; procedure, shortened: as §2
[27] = Toxicity in Wistar kyoto rat assessed as swollen renal cells at 10 mg/kg, ip administered for 14 days by H and E staining based assay; type: organism-based; details: in vivo, 336 h; procedure, shortened: as §1

SMILES	Activity [1]	Activity [2]	Activity (Rattus norvegicus [7])	Activity [9]	Activity [10]	Activity [12]	Activity [13]	Activity [14]	Diastolic arterial pressure (Rattus norvegicus [16])	Activity (Rattus norvegicus [17])	Activity (Rattus norvegicus [18])	Activity (Rattus norvegicus [20])	Systolic arterial pressure (Rattus norvegicus [21])	Activity (Rattus norvegicus [25])	further results
CC(C)Cc1ccc(C(C)C(=O)Oc2ccc(C(N)=S)cc2)cc1 (configuration not stated)	Toxic	Toxic	Dose-dependent effect	Toxic	Active	Non-Toxic	Toxic	Toxic							Activity [3]: Non-Toxic; Activity [4]: Toxic; Activity [5]: Toxic; Activity [6]: Toxic; Activity [8]: Active; Activity [11]: Toxic
CC(=O)Nc1ccc(OC(=O)CCCCC2CCSS2)cc1 (configuration not stated)			Dose-dependent effect		Active				113.8 mmHg	99.4 mmHg	115.3 mmHg	110.9 mmHg	139.1 mmHg	127.6 mmHg	Activity (Rattus norvegicus [15]): Active; Activity (Rattus norvegicus [19]): Active; Activity (Rattus norvegicus [22]): Active; Activity (H9c2): Active; Activity (Rattus norvegicus [23]): Active; Activity (Rattus norvegicus [24]): Dose-dependent effect
CC(C)Cc1ccc(C(C)C(=O)Oc2ccc(-c3cc(=S)ss3)cc2)cc1 (configuration not stated)	Toxic	Toxic		Toxic		Non-Toxic	Toxic	Toxic	116.3 mmHg	112.4 mmHg	135.1 mmHg	115.1 mmHg	142.9 mmHg	136.7 mmHg	Activity [26]: Toxic; Activity [27]: Toxic
